Assay results taken from the EternaBench riboswitch data.

Tested on: MS2 coat protein
Assay: apparent Kd, MS2 coat protein; higher = weaker binding; RNA-MaP array; FMN 200 µM where present
How it was run: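 Stalled E. coli RNA polymerase produced the designs on Illumina sequencing-chip clusters. SNAP-549-labelled MS2 coat protein was added from 0.7 or 1.5 nM, doubling to 3 µM, without and then with constant ligand, in 100 mM Tris-HCl pH 7.5, 80 mM KCl, 4 mM MgCl2, BSA, DTT, yeast tRNA and Tween-20. The apparent Kd is the median of filtered per-cluster fits of green signal normalised to red-channel RNA signal and control-cluster median Fmax.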

[1] = designed as: ON switch for flavin mononucleotide, no ligand
[2] = ligand present: flavin mononucleotide, designed as: ON switch for flavin mononucleotide
[3] = designed as: OFF switch for flavin mononucleotide, no ligand
[4] = ligand present: flavin mononucleotide, designed as: OFF switch for flavin mononucleotide

Row | Sequence | apparent Kd [1] [nM] | apparent Kd [2] [nM] | apparent Kd [3] [nM] | apparent Kd [4] [nM]
1 | GCGCUUAUACAGAAGGCCAUAUACAUGAGGAUCACCCAUGUUACAUGGUGGAGGAUAUGUUAUUUAUUACAGGUAGAUGAGCGC | 4.71 | 5.32 |  | 
2 | UUGGACGUCGUAGGAUAUGUUGGAUAUUCCUACAUGAGGAUCACCCAUGUUGACAUGGAAGAAGGACAGAAGGACGAUGUCCAU | 5.08 | 4.49 |  | 
3 | AGGGAACAUGAGGAUCACCCAUGUGAGGAUAUACAAAAGAAAAGAAAAGAAAGAAGAAGUAGAAGGUACAAGAA |  |  | 28.2 | 35.5
4 | AAAUAGGAAGGAUAUACGGCGGGAUACUGGUUCCACGUGUUACAUGAGGAUCACCCAUGUAGAAGGUCUGGUUA |  |  | 24.7 | 55.4
5 | GAAUGUAAAGAGAAGGGCUACUGGUUGAAACCUGCGGCCUCUGGAACAUGAGGAUCACCCAUGUAGCAGGAUAUCUUUGCGUCA |  |  | 192 | 29.5
6 | AAUCACAUGAGGAUCACCCAUGUGCCAGAAGGCACAAAUCUGCCUGGUGCGCCCGGGCUUCUCUGUGAGGAUAUGGAAAAGAAG | 309 | 76 |  | 
7 | CUUUUGUGAGGAUAUCAGUAGUAAAUAAAUAAAAUUAAUACUGAGAAGGCACAUGAGGAUCACCCAUGUUCCUC |  |  | 33.1 | 162
8 | GUCAGCUCGUGAGGAUAUACAUGUGCUGGAGACAGCACUAAUAGAAUCACAUGAGGAUCACCCAUGUAGAAGGCACGAGCUGAU |  |  | 17 | 41.2
9 | AAGAGGUCAGGAUAUACGGAGAGAGGGAGUUGGUGAGGGUAACAUGAGGAUCACCCAUGUAGAAGGGACUAAGA |  |  | 22.4 | 24.7
10 | ACGGCAGUCGAAGGAUAUGGUUACAUGAGGAUCACCCAUGUCUAGGUUCUUAAAUAGUAUAAUUUCCAGAAGGUCGAAGGCCUA |  |  | 29.4 | 35.5
11 | GGAAAACAUGAGGAUCACCCAUGUGAGGAUAUCGAUGUCCAAAAACAAGUGCGGGACUCGAGAAGGCACUUGGA |  |  | 35 | 23.2
12 | UUACCUCAUGAGAAGGACAUGAGGAUCACCCAUGUAGGAUAUCGUGGGACACUGGUAUUGAAUCUUCGGAUUCAAUACCUGUGU | 465 | 29 |  | 
13 | GCCGAUUAAGUGAGGAUAUACCUAUGGAUACAUAGGUAGAAGGUACAUGAGGAUCACCCAUGUUCCUUAACGGC |  |  | 11.4 | 13.2
14 | AAAAGACAUGAGGAUCACCCAUGUCAGGAUAUCUAUAUUCAAGGGUCGGAGGGAAUACAGAGAAGGGAUGAGGG |  |  | 21.8 | 24.8
15 | CGAGUGUAAGGAUAUUCGGCACCAGAGAACGAUCUGGCGUAGAAGAAGGUACAUGAGGAUCACCCAUGUGGUUA |  |  | 158 | 41.7
16 | UCGAACGGAAACAAAGUCUUCGGACAUGAGGAUCACCCAUGUAAGGAUAUGCCUACUAAAAGUAGGCAGAAGGUACGCGUUCGA |  |  | 22.1 | 51.1
17 | GGGUACAUCGGAGGAUAUCAUGUAAAUACAUGAGGAUCACCCAUGUCGAUGGAGACGUCGGAGAUUGAGAAGGCCGAUGUACCG | 91 | 7.8 |  | 
18 | ACAAGAUCAGGAUAUACAUGAGGAUCACCCAUGUUUAUCAAAAAAAGGCUUUCAUCAUGUAGAAGGGAUCUUGU |  |  | 99 | 126
19 | AAACACGGACAUGAGGAUCACCCAUGUGGCGAAAGCCUUGGGAGAAGGCAGUAUGCAAAGCAUUCUGAGGAUAUUCAUACCGUG | 926 | 68.9 |  | 
20 | AAAAAACAUGAGGAUCACCCAUGUGAGGAUAUGAUGCGAAUAAAGAAAGAAGAAAGCAUCAGAAGGCACACCUA |  |  | 50.1 | 83.9
21 | GUCCUACAUGAGGAUCACCCAUGUAAGGAUAUGCUAGCGGUCGGAUGACUGACUGCUAGCAGAAGGUACAUGAU |  |  | 15.2 | 24.9
22 | AUCAGCUCGUCAGGAUAUACGUCACUGCGUCAGCAGUGUGGUAAGAUCACAUGAGGAUCACCCAUGUAGAAGGCACGAGCUGAU |  |  | 8.44 | 9.04
23 | GCCAUCAUAUGAGGAUAUGACACCGAAACGGUGUCAGAAGGCAUGUCGAUAGACAUGAGGAUCACCCAUGUAUAGAUGAUGGCA | 963 | 67.8 |  | 
